From ChEMBL document CHEMBL4477211, “Synthesis and Investigation of Tetrahydro-β-carboline Derivatives as Inhibitors of the Breast Cancer Resistance Protein (ABCG2)” (J Med Chem, 2016)

Columns and labels:
[1] = Solubility in pH 7.4 Krebs-HEPES buffer assessed as compound precipitation at 10 uM after 2 hrs by UV-visible spectrophotometric analysis; format: physicochemical; details: pH 7.4, 2 h
How it was run: (§1)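 10 µM test solutions prepared from DMSO stocks as for the Hoechst 33342 assay, in Krebs-HEPES pH 7.4. Absorbance at an absorption peak maximum recorded every 120 s for 2 h at room temperature by UV/visible spectrophotometer.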

ABCB1 = ABCB1 (Homo sapiens, UniProt P08183); experiment: Inhibition of ABCB1 in human A2780/ADR cells assessed as reduction in calcein AM efflux at 10 uM pre-incubated for 30 mins before calcein AM addition and measured for 60 mins by microplate reader analysis relative to control; format: cell-based; details: probe calcein AM
Sequence of ABCB1 (P08183 whole entry): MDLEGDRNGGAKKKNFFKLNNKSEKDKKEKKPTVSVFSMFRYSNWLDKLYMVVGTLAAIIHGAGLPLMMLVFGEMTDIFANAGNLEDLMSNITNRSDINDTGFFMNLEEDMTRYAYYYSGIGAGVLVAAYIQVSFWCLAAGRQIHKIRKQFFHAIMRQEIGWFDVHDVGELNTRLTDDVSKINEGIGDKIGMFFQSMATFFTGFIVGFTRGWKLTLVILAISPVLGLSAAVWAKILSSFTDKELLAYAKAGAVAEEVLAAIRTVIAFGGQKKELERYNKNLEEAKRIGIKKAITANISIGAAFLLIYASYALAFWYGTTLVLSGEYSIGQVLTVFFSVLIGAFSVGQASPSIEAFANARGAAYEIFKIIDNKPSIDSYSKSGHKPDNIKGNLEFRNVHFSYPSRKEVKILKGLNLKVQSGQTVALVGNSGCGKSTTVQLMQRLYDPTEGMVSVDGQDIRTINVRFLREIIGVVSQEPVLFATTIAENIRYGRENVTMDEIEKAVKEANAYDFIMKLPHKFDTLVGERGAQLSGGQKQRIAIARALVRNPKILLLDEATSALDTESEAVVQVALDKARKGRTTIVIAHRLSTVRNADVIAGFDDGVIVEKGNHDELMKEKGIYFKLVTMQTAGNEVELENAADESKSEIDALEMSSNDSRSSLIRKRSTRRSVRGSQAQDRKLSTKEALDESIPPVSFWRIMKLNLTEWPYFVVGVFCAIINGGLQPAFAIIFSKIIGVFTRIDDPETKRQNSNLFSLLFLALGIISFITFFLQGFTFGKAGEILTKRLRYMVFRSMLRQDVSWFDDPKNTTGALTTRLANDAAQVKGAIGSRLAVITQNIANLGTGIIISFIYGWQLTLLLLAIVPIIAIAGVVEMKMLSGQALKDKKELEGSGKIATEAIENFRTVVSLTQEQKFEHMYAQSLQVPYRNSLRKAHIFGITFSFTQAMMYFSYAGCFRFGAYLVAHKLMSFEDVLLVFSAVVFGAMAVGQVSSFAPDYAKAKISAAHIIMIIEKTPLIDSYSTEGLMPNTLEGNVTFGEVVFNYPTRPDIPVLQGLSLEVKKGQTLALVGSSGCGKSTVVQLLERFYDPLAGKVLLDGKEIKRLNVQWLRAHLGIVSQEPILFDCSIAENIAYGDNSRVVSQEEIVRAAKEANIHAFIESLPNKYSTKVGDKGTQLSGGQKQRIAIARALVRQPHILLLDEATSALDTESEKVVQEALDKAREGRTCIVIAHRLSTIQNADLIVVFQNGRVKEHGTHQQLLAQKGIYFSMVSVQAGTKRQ
How it was run: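 Compound at 10 µM pre-incubated 30 min at 37 °C. Calcein AM added from 3.125 µM solution. Fluorescence (ex 485/em 520 nm) read every 60 s for 60 min.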

[2] = biological target: T1, Broad substrate specificity ATP-binding cassette transporter ABCG2 (Homo sapiens, UniProt Q9UNQ0); experiment: Inhibition of human ABCG2 expressed in MDCK2 cells assessed as reduction in Hoechst 33342 efflux pre-incubated for 30 mins before Hoechst 33342 addition and measured for 120 mins by microplate reader analysis; format: cell-based; details: read-out: IC50
T1 sequence (Q9UNQ0 whole entry): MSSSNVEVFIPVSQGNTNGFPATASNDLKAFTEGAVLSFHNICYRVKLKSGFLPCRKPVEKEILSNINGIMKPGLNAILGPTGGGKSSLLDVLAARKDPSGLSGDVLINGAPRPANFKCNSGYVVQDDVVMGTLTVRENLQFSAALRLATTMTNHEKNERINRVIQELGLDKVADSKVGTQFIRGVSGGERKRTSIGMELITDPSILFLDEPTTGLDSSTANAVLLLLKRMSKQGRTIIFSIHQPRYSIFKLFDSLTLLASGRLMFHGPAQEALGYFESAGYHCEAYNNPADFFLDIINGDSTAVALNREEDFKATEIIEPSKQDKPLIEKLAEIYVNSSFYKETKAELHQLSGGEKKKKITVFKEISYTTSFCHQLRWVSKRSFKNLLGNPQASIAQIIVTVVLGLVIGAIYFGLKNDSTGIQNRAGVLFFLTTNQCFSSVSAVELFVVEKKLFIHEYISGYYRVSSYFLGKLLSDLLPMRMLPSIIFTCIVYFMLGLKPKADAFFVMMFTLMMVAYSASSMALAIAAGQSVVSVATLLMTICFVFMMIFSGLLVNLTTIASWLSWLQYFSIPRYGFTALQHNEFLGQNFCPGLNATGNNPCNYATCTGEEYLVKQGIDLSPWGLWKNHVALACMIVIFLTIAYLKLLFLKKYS
How it was run: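 Compound dilutions up to 10 µM (from 10 mM DMSO stocks) pre-incubated 30 min at 37 °C. Hoechst 33342 then added from 6 µM solution. Fluorescence (ex 355/em 460 nm) read each 60 s over 120 min.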

[3] = Solubility in pH 7.4 Krebs-HEPES buffer assessed as absorbance value at 10 uM after 2 hrs by UV-visible spectrophotometric analysis relative to control; format: physicochemical; details: pH 7.4, 2 h; how it was run: as §1
ABCG2 = biological target: T2, ABCG2 (Homo sapiens, UniProt Q9UNQ0); experiment: Ratio of IC50 for human ABCG2 expressed in baculovirus infected Sf9 cell membrane assessed as inhibition of vanadate sensitive quercetin-stimulated ATPase activity to IC50 for human ABCG2 expressed in baculovirus infected Sf9 cell membrane assessed as inhibition of vanadate sensitive basal ATPase activity; details: read-out: Ratio IC50
T2 sequence (Q9UNQ0 whole entry): T1 sequence (Q9UNQ0 whole entry)

[4] = Cytotoxicity against MDCK2 cells expressing human ABCG2 assessed as reduction in cell viability after 72 hrs by MTT assay; format: ADME, cell-based, Canis lupus familiaris; details: dog, MDCK2 (MDCK-II) cells expressing human ABCG2
How it was run: (§2)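 MDCK II cells retrovirally transfected with human ABCG2-GFP cDNA, and wild-type MDCK II, in DMEM with 10% FBS. Seeded at 3 x 10^3 cells/well and attached 6 h at 37 °C, 5% CO2. Compounds up to 100 µM for 72 h. Controls were 10% DMSO and medium. MTT (5 mg/ml) added for 1 h, read at 570 nm minus 690 nm. Data normalised; GI50 from variable-slope sigmoidal fit.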

[5] = Ratio of GI50 for MDCK2 cells expressing human ABCG2 to IC50 for human ABCG2 expressed in MDCK2 cells
[6] = biological target: T1, Broad substrate specificity ATP-binding cassette transporter ABCG2; experiment: Inhibition of human ABCG2 expressed in baculovirus infected Sf9 cell membrane assessed as inhibition of vanadate sensitive basal ATPase activity after 20 mins by colorimetric method
How it was run: (§3)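 Cholesterol-loaded membranes from Sf9 cells infected with baculovirus carrying human wild-type ABCG2; 10 µg protein per reaction. Buffer: 40 mM MOPS-Tris pH 7.0, 50 mM KCl, 2 mM DTT, 0.5 mM EGTA-Tris, 5 mM azide, 1 mM ouabain. Started with 3.3 mM MgATP, 20 min at 37 °C, stopped with SDS. Pi measured by molybdate/ascorbate colour at 880 nm against K2HPO4 standard.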

[7] = biological target: T1, Broad substrate specificity ATP-binding cassette transporter ABCG2; experiment: Inhibition of human ABCG2 expressed in baculovirus infected Sf9 cell membrane assessed as inhibition of vanadate sensitive ATPase activity at 1 uM after 20 mins by colorimetric method; details: sf9, 20 min
[8] = biological target: T1, Broad substrate specificity ATP-binding cassette transporter ABCG2; experiment: Reversal of human ABCG2-mediated resistance to SN-38 in human ABCG2 expressed MDCK2 cells assessed as reduction in SN-38 GI50 after 72 hrs by MTT assay
[9] = Cytotoxicity against wild-type MDCK2 cells assessed as reduction in cell viability after 72 hrs by MTT assay; format: cell-based, Canis lupus familiaris; details: dog, wild-type MDCK2 (MDCK-II) cells; how it was run: as §2
[10] = biological target: T1, Broad substrate specificity ATP-binding cassette transporter ABCG2; experiment: Inhibition of human ABCG2 expressed in MDCK2 cells assessed as reduction in pheophorbide A efflux pre-incubated for 30 mins before pheophorbide A addition and measured for 120 mins by flow cytometry; details: read-out: IC50
[11] = Ratio of GI50 for wild-type MDCK2 cells to IC50 for human ABCG2 expressed in MDCK2 cells
[12] = biological target: T1, Broad substrate specificity ATP-binding cassette transporter ABCG2; experiment: Inhibition of human ABCG2 expressed in baculovirus infected Sf9 cell membrane assessed as inhibition of vanadate sensitive quercetin-stimulated ATPase activity after 20 mins by colorimetric method; how it was run: as §3
[13] = Solubility in pH 7.4 Krebs-HEPES buffer at 10 uM after 2 hrs by UV-visible spectrophotometric analysis; format: physicochemical; details: pH 7.4, 2 h; how it was run: as §1

Row | Activity [1] | inhibition at 1 h, 10 µM (ABCB1) | IC50 [2] | Activity [3] | IC50 [6] | inhibition (INH) [7] | Activity [8] | IC50 [10] | IC50 [12] | solubility [13] | SMILES | selectivity ratio (ABCG2) | GI50 at 72 h [4] | Ratio [5] | GI50 at 72 h [9] | Ratio [11]
1 | 80% | < 25% | > 10000 nM |  |  |  |  |  |  |  | O=C(c1ccccc1)N1CCc2c([nH]c3ccccc23)C1c1cccc([N+](=O)[O-])c1 (centres undefined) |  |  |  |  | 
2 |  | < 25% | > 10000 nM | 40% |  |  |  |  |  |  | O=C(c1ccccc1)N1CCc2c([nH]c3ccccc23)C1c1ccccc1Cl (centres undefined) |  |  |  |  | 
3 | 80% | < 25% | > 10000 nM |  |  |  |  |  |  |  | O=C(c1ccccc1)N1CCc2c([nH]c3ccccc23)C1c1ccc(C(F)(F)F)cc1 (centres undefined) |  |  |  |  | 
4 |  | < 25% | 328 nM |  | 31 nM | Active | Dose-dependent effect | 365 nM | 262 nM |  | O=C(c1ccccc1)N1CCc2c([nH]c3ccccc23)C1c1ccc(Cl)c(Cl)c1 (centres undefined) | 8.4 | 6950 nM | <=20 | 7290 nM | <=20
5 |  | < 25% | > 10000 nM | 40% |  |  |  |  |  |  | O=C(c1ccccc1)N1CCc2c([nH]c3ccccc23)C1c1ccccc1Br (centres undefined) |  |  |  |  | 
6 |  | < 25% | 238 nM |  | 38 nM | Active | Dose-dependent effect | 206 nM | 262 nM |  | COc1cccc(C(=O)N2CCc3c([nH]c4ccccc34)C2c2ccc(Cl)c(Cl)c2)c1 (centres undefined) | 7 | 5820 nM | <=20 | 6550 nM | <=20
7 |  | < 25% | 233 nM |  | 26 nM | Active | Dose-dependent effect | 237 nM | 285 nM | Soluble | COc1ccc(C(=O)N2CCc3c([nH]c4ccccc34)C2c2ccc(Cl)c(Cl)c2)cc1 (centres undefined) | 11 | 4670 nM | <=20 | 4830 nM | <=20
